Reference: ChEMBL document CHEMBL4732057, “Design, synthesis and biological evaluation of second-generation benzoylpiperidine derivatives as reversible monoacylglycerol lipase (MAGL) inhibitors” (Eur J Med Chem, 2021)
pIC50: −log10 of the molar value.

Columns and labels:
[1] = biological target: T1, Monoglyceride lipase (Homo sapiens, UniProt Q99685); assay: Inhibition of human recombinant MAGL using 4-nitrophenylacetate as substrate incubated for 30 mins by microplate reader assay
T1 sequence (Q99685 whole entry): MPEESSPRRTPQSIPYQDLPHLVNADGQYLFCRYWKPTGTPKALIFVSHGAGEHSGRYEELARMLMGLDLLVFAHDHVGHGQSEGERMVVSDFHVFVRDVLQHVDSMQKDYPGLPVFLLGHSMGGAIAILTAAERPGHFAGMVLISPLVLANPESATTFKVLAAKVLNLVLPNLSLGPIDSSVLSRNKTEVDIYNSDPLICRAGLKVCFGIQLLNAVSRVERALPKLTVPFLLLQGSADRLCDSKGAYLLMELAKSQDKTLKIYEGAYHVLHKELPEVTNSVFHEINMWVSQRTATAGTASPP
In short: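 Human recombinant MAGL, 11 ng/well, in 10 mM Tris pH 7.2 with 1 mM EDTA and 0.1 mg/mL BSA, at room temperature. 4-NPA 133.3 µM stock added; enzyme added last. Absorbance at 405 nm after 30 min, minus a no-enzyme blank for each concentration. Sigmoidal fit; duplicates of three independent experiments.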

[2] = Antiproliferative activity against human PDAC-3 cells assessed as inhibition of cell growth incubated for 72 hrs by SRB assay; assay type: functional, cell-based; conditions: PDAC-3, 72 h
In short: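 Primary patient-derived PDAC-3 cells, cultured under 20 passages in RPMI-1640 with 10% NBCS. Compounds dissolved in DMSO and tested at 8 concentrations, 156.25 to 20 000 nM. Growth read by sulforhodamine-B assay.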

[3] = system: OVCAR-3; assay: Antiproliferative activity against human OVCAR3 cells as reduction in cell growth measured after 96 hrs by Celltiter-glo luminescent assay; assay type: functional, cell-based; conditions: OVCAR-3, 96 h
In short: (§1)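 Cell lines kept at 37 °C, 5% CO2; 5 × 10^2 cells per well, compound added the day after seeding at 200 to 0.02 µM. Viability read after 96 h by CellTiter-Glo luminescence. IC50 from logistic dose-response curves, in triplicate; error bars are SD.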

[4] = Cytotoxicity against cancer-derived human organoids in HGSOC patient assessed as reduction in cell viability up to 100 uM measured after 96 hrs by Celltiter-glo luminescent assay; assay type: functional, Neoplasm; conditions: dose microM <=100
In short: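 Organoids from three HGSOC patients. Tissue digested with 2 mg/mL collagenase for 30 min, embedded in BME matrix and cultured. Treated at 100 µM, with carboplatin as positive control. Viability read by CellTiter-Glo luminescence.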

[5] = system: MDA-MB-231; assay: Antiproliferative activity against human MDA-MB-231 cells as reduction in cell growth measured after 96 hrs by Celltiter-glo luminescent assay; assay type: functional, cell-based; conditions: MDA-MB-231, 96 h; in short: as §1
[6] = system: SK-OV-3; assay: Antiproliferative activity against human SKOV3 cells as reduction in cell growth measured after 96 hrs by Celltiter-glo luminescent assay; assay type: functional, cell-based; conditions: SK-OV-3, 96 h; in short: as §1
[7] = system: HCT-116; assay: Antiproliferative activity against human HCT116 cells as reduction in cell growth measured after 96 hrs by Celltiter-glo luminescent assay; assay type: functional, cell-based; conditions: HCT-116, 96 h; in short: as §1
[8] = system: Caov-3 cell line; assay: Antiproliferative activity against human CAOV3 cells as reduction in cell growth measured after 96 hrs by Celltiter-glo luminescent assay; assay type: functional, cell-based; conditions: Caov-3, 96 h; in short: as §1

Q: With CC(C)c1ccc(C(=O)C2CCN(C(=O)c3ccnc(O)c3)CC2)cc1 as the compound, how does the pIC50 [1] read?
A: The pIC50 was under 5.00.

Q: With O=C(c1ccc(Nc2ccccc2)cc1)C1CCN(C(=O)c2cccc(O)c2)CC1 as the compound, how does the pIC50 [1] read?
A: The pIC50 was 6.12.

Q: With CC(C)c1ccc(C(=O)C2CCN(C(=O)c3cc(O)ccc3N)CC2)cc1 as the compound, how does the pIC50 [1] read?
A: The pIC50 was under 5.00.

Q: With CC(C)c1ccc(C(=O)C2CCN(C(=O)c3cccc(O)n3)CC2)cc1 as the compound, how does the pIC50 [1] read?
A: Its pIC50 is under 5.00.

Q: With CC(C)c1ccc(C(=O)C2CCN(C(=O)c3cccc(O)c3)CC2)cc1 as the compound, how does the pIC50 [1] read?
A: The pIC50 was 6.85.

Q: With CC(C)c1ccc(C(=O)C2CCN(C(=O)c3cc(O)ccc3[N+](=O)[O-])CC2)cc1 as the compound, how does the pIC50 [1] read?
A: The pIC50 was 5.35.

Q: With O=C(c1ccc(-c2cn(-c3ccccc3)nn2)cc1)C1CCN(C(=O)c2cccc(O)c2)CC1 as the compound, how does the pIC50 [1] read?
A: The pIC50 was 6.00.

Q: With O=C(c1ccc(S(=O)(=O)c2ccccc2)cc1)C1CCN(C(=O)c2cccc(O)c2)CC1 as the compound, how does the pIC50 [1] read?
A: Its pIC50 is 5.47.

Q: With O=C(c1ccc(-c2cn(Cc3ccccc3)nn2)cc1)C1CCN(C(=O)c2cccc(O)c2)CC1 as the compound, how does the pIC50 [1] read?
A: Its pIC50 is 5.36.

Q: With CC(C)c1ccc(C(=O)C2CCN(C(=O)c3cc(O)ccc3C(F)(F)F)CC2)cc1 as the compound, how does the pIC50 [1] read?
A: Its pIC50 is 5.09.

Q: With O=C(c1ccc(C2CC2)cc1)C1CCN(C(=O)c2cccc(O)c2)CC1 as the compound, how does the pIC50 [1] read?
A: Its pIC50 is 6.43.

Q: With CC(C)c1ccc(C(=O)C2CCN(C(=O)c3cc(O)ccc3F)CC2)cc1 as the compound, how does the pIC50 [1] read?
A: The pIC50 was 7.09.

Q: With O=C(c1ccc(-c2cn(CCCc3ccccc3)nn2)cc1)C1CCN(C(=O)c2cccc(O)c2)CC1 as the compound, how does the pIC50 [1] read?
A: The pIC50 was 5.48.

Q: With O=C(c1ccc(Oc2ccccc2)cc1)C1CCN(C(=O)c2cccc(O)c2)CC1 as the compound, how does the pIC50 [1] read?
A: Its pIC50 is 6.56.

Q: With Cc1ccc(O)cc1C(=O)N1CCC(C(=O)c2ccc(C(C)C)cc2)CC1 as the compound, how does the pIC50 [1] read?
A: Its pIC50 is 5.64.

Q: With O=C(c1ccc(C2CCCCC2)cc1)C1CCN(C(=O)c2cccc(O)c2)CC1 as the compound, how does the pIC50 [1] read?
A: The pIC50 was 6.89.

Q: With Nc1ccn([C@@H]2O[C@H](CO)[C@@H](O)C2(F)F)c(=O)n1 [GEMCITABINE] as the compound, how does the pIC50 [2] read?
A: The pIC50 was 8.26.

Q: With CC(C)c1ccc(C(=O)C2CCN(C(=O)c3cncc(O)c3)CC2)cc1 as the compound, how does the pIC50 [1] read?
A: The pIC50 was 5.70.

Q: With O=C(c1ccc([S+]([O-])c2ccccc2)cc1)C1CCN(C(=O)c2cccc(O)c2)CC1 (stereo not given) as the compound, how does the pIC50 [1] read?
A: Its pIC50 is 5.37.

Q: With CC(C)c1ccc(C(=O)C2CCN(C(=O)c3cc(O)c(F)cc3F)CC2)cc1 as the compound, how does the pIC50 [1] read?
A: Its pIC50 is 7.51.

Q: With COc1nn(-c2ccc(NC(=O)OCc3ccccc3)c(C)c2)c(=O)o1 as the compound, how does the pIC50 [3] read?
A: The pIC50 was 4.28.

Q: And the “inhibition (INH)” value [4]?
A: The value was 50%.

Q: And the pIC50 [1]?
A: Its pIC50 is 6.89.

Q: And the pIC50 [5]?
A: The pIC50 was 4.08.

Q: What about the pIC50 [6] of the same compound?
A: The pIC50 was 4.48.

Q: What about the pIC50 [7] of the same compound?
A: The pIC50 was 4.42.

Q: What about the pIC50 [8] of the same compound?
A: The pIC50 was 4.02.

Q: With O=C(c1ccc(Cc2ccccc2)cc1)C1CCN(C(=O)c2cccc(O)c2)CC1 as the compound, how does the pIC50 [1] read?
A: The pIC50 was 7.11.

Q: With O=C(c1ccc(Sc2ccccc2)cc1)C1CCN(C(=O)c2cccc(O)c2)CC1 as the compound, how does the pIC50 [1] read?
A: The pIC50 was 7.13.

Q: With CC(C)c1ccc(C(=O)C2CCN(C(=O)c3cc(O)ccn3)CC2)cc1 as the compound, how does the pIC50 [1] read?
A: The pIC50 was under 5.00.
